Consider 76 compounds from ChEMBL document CHEMBL4028856, “Discovery of Small Molecules Targeting the Synergy of Cardiac Transcription Factors GATA4 and NKX2-5” (J Med Chem, 2017).

The target in one assay is GATA4/NKX2-5 (Mus musculus, UniProt P42582+Q08369). The assay can be described thus: Inhibition of mouse GATA4/NKX2-5 transcriptional synergy expressed in African green monkey COS-1 cells measured after 30 hrs by dual luciferase reporter gene assay. It is filed as cell-based. In a few lines:
(§1)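 COS-1 cells co-transfected (Fugene 6, DNA:reagent 1:3) with p3xNKE-luc, Renilla pRL-TKd238 control, and pMT2-GATA4, pMT2-NKX2-5, both, or empty pMT2; DNA balanced with pMT2. Compounds added 6 h post-transfection in 0.1% DMSO, medium renewed at 24 h, lysis at 30 h. Dual-luciferase read-out, firefly/Renilla normalized to vehicle; duplicate wells.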
On the technique in general: In a reporter assay the amount or activity of a reporter protein is the signal.

Assay [1] has as its target GATA4/NKX2-5 (Mus musculus) (UniProt Q08369+P42582). The assay can be described thus: Inhibition of mouse GATA4/NKX2-5 transcriptional synergy expressed in African green monkey COS-1 cells at 20 uM measured after 30 hrs by dual luciferase reporter gene assay. It is filed as cell-based. Particulars: 5 uM, in the assay text read “5 uM” for “20 uM”. In a few lines: as §1

Assay [2] deals with T1, GATA4/NKX2-5 (Rattus norvegicus) (UniProt P46152+O35767). The assay can be described thus: Inhibition of GATA4/NKX2-5 interaction in neonatal rat ventricular cardiomyocytes assessed as decrease in endothelin-1 induced mRNA level of ANP at 20 uM preincubated for 1 hr followed by endothelin-1 addition measured after 23 hrs by real-time PCR analysis. In a few lines:
(§2)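 Neonatal rat ventricular myocytes (2–4-day-old Sprague-Dawley or Wistar), preplated, seeded on 6-well plates, moved to complete serum-free medium next day and cultured 24 h. Compounds (10–100 μM) added 1 h before 100 nM endothelin-1 or none; ANP and BNP mRNA quantified by RT-PCR at 24 h, normalized to 18S RNA, relative to vehicle; mean ± SD, n = 3–6.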
In general terms: Quantitative PCR measures a nucleic acid by following its amplification.

Assay [3] has as its target T1, GATA4/NKX2-5 (Rattus norvegicus). The assay can be described thus: Inhibition of GATA4/NKX2-5 interaction in neonatal rat ventricular cardiomyocytes assessed as decrease in endothelin-1 induced mRNA level of BNP at 20 uM preincubated for 1 hr followed by endothelin-1 addition measured after 23 hrs by real-time PCR analysis. In a few lines: as §2

The source made the active and inactive calls. The calls are words filed in the database; no cut-off is given here.

GATA4/NKX2-5, sequence (Q08369 whole entry): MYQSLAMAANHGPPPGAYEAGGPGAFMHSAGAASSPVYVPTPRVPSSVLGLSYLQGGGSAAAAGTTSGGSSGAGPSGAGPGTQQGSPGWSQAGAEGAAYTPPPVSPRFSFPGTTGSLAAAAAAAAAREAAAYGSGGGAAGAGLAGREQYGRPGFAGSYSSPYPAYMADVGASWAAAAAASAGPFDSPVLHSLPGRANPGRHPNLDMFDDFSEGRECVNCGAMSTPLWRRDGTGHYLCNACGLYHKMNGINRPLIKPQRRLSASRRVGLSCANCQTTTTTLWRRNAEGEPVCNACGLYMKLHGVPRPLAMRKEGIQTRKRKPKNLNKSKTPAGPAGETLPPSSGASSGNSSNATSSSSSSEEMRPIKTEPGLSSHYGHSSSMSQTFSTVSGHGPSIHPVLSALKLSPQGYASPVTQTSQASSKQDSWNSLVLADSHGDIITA
GATA4/NKX2-5, sequence (P42582 whole entry): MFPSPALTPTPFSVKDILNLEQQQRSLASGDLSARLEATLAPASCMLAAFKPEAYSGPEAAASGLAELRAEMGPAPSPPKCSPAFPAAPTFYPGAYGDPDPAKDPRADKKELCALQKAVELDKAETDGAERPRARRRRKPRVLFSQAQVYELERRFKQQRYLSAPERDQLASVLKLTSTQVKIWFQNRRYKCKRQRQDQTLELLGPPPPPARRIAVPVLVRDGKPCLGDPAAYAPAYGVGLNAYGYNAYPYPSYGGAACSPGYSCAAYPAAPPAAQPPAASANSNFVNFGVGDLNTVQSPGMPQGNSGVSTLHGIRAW

Usually IC50 stands for the midpoint of a concentration-inhibition curve. In the case of `COc1cccc(/C=N/n2c(S)nnc2-c2ccccc2)c1`, the IC50 at GATA4/NKX2-5 was over 50 µM. On the same count and under the same terms, then `CCC(C)c1ccc(NC(=O)c2c(-c3ccccc3Cl)noc2C)cc1` (configuration not stated), with 20 µM; and `O=C1NC(=O)/C(=C/c2cccc([N+](=O)[O-])c2)S1`, with 20 µM. On the same count and under the same terms, as for `CCOc1ccccc1/C=N/n1c(S)nnc1-c1ccccc1`, the figure is 8 µM; as for `Cc1onc(-c2ccccc2)c1C(=O)Nc1ccc(C(C)C)cc1`, 16 µM; as for `CC(C)CNC(=O)c1ccc(NC(=O)c2ccccc2)cc1`, over 50 µM. Still for that read-out and setting: as for `CC(C)CNC(=O)c1ccc(NC(=O)c2cccs2)cc1`, the figure is over 50 µM. Consider `CC(C)CCN1C(=O)S/C(=C\c2ccc(N(C)C)cc2)C1=O`, for which the IC50 at GATA4/NKX2-5 worked out at 10 µM. `CCOc1ccc(/C=C2\SC(=O)N(CC)C2=O)cc1`: the IC50 at GATA4/NKX2-5 turned out to be 5 µM. Also, the inhibition entry in assay [1] was “Active”.

As for `Cc1onc(-c2ccccc2)c1C(=O)Nc1ccc(C(=O)OC(C)C)cc1`, the IC50 at GATA4/NKX2-5 is 20 µM. On to `CCN(CC)S(=O)(=O)c1cc(NC(=O)c2c(-c3ccccc3)noc2C)ccc1C`, for which the IC50 on GATA4/NKX2-5 was over 50 µM. On the same count and under the same terms, then `CCN(CC)S(=O)(=O)c1cccc(NC(=O)c2c(-c3ccccc3)noc2C)c1`, with over 50 µM.

As for `CC(C)(C)c1ccc(/C=N/n2c(S)nnc2-c2cccnc2)cc1`, the IC50 at GATA4/NKX2-5 was 30 µM. Still for that read-out and setting: then `Cc1onc(-c2ccccc2)c1C(=O)Nc1ccc(S(=O)(=O)Nc2ncccn2)cc1`, with 28 µM. Turning to `CCN1C(=O)S/C(=C\c2ccc(N3CCCC3)c(F)c2)C1=O`, the IC50 on GATA4/NKX2-5 turned out to be 8 µM.

On to `COc1ccc(/C=N/n2c(S)nnc2C2CCCCC2)cc1OCc1ccccc1`, for which the IC50 on GATA4/NKX2-5 worked out at 10 µM.

As for `Cc1onc(-c2ccccc2)c1C(=O)Nc1ccc(OC(C)C)cc1`, the half-maximal inhibitory concentration (IC50) at GATA4/NKX2-5 came out at 13 µM. Besides, the inhibition entry in assay [2] is “Active”. Take `Cc1onc(-c2ccccc2)c1C(=O)Nc1cccc(S(=O)(=O)N2CCCC2)c1`: on GATA4/NKX2-5, the IC50 worked out at 33 µM. On the same count and under the same terms, then `CC(C)CNC(=O)c1ccc(NC(=O)C2CC2)cc1`, with 23 µM. The same measure, in the same setting: as for `CC(C)CNC(=O)c1ccc(NC(=O)C(F)(F)F)cc1`, the figure is 42 µM; as for `CCCC(=O)Nc1ccc(C(=O)NCC(C)C)cc1`, over 50 µM. In the case of `Cc1onc(-c2ccccc2)c1C(=O)Nc1ccc(OC(F)(F)F)cc1`, on GATA4/NKX2-5, the IC50 came to 11 µM. Also, the inhibition entry in assay [2] and in assay [3] was “Active” in each case. Take `CC(C)COC(=O)c1ccc(NC(=O)COc2ccccc2Cl)cc1`: at GATA4/NKX2-5, the IC50 was over 50 µM.

Regarding `Cc1onc(-c2ccccc2)c1C(=O)Nc1ccc(Oc2ccccc2)cc1`, the IC50 at GATA4/NKX2-5 is over 50 µM. Turning to `CC(C)(C)c1ccc(/C=N/n2c(S)nnc2-c2ccncc2)cc1`, at GATA4/NKX2-5, the IC50 amounted to 7 µM. `CC(C)COC(=O)c1ccc(NC(=O)CCC(=O)O)cc1`: the IC50 at GATA4/NKX2-5 was determined as 37 µM.

Take `CCN(CC)c1ccc(/C=N/n2c(S)nnc2C2CCCCC2)cc1`: the IC50 on GATA4/NKX2-5 was determined as 6 µM. Still for that read-out and setting: as for `COc1cccc(C(=O)Nc2ccc(C(=O)NCC(C)C)cc2)c1`, the figure is over 50 µM; as for `COc1cccc(/C=N/n2c(S)nnc2-c2ccccc2)c1OC`, 8 µM; as for `CC(C)CNC(=O)c1ccc(NC(=O)C2CCCCC2)cc1`, over 50 µM. On the same count and under the same terms, as for `CC(C)c1ccc(/C=N/n2c(S)nnc2-c2cccnc2)cc1`, the figure is over 50 µM. For the compound `c1ccc(-c2nonc2-c2ccccc2)cc1`, the IC50 at GATA4/NKX2-5 stood at 50 µM. Still for that read-out and setting: then `CCC(CC)C(=O)Nc1ccc(C(=O)NCC(C)C)cc1`, with over 50 µM. With `Cc1onc(-c2ccccc2)c1C(=O)Nc1ccc(C#N)c(Cl)c1`, on GATA4/NKX2-5, the IC50 stood at 16 µM. Moreover, the inhibition entry in assay [2] is “Active”. For the compound `Cc1onc(-c2ccccc2)c1C(=O)Nc1ccc(N2CCCCC2)cc1`, at GATA4/NKX2-5, the IC50 is over 50 µM. Consider `Cc1onc(-c2ccccc2Cl)c1C(=O)Nc1ccc(N2CCOCC2)cc1`, for which the half-maximal inhibitory concentration (IC50) at GATA4/NKX2-5 stood at 38 µM. Same read-out and setting: then `Cc1onc(-c2ccccc2)c1C(=O)Nc1cccc(S(=O)(=O)NCc2ccco2)c1`, with 20 µM; and `Cc1onc(-c2ccccc2)c1C(=O)Nc1ccc(-n2cnnn2)cc1`, with over 50 µM. The same measure, in the same setting: as for `COc1ccc(/C=N/n2c(S)nnc2-c2ccccc2)cc1C`, the figure is 11 µM; as for `Cc1ccc(C(=O)Nc2ccc(C(=O)OCC(C)C)cc2)cc1C`, over 50 µM.

Regarding `CCc1ccc(/C=C2\SC(=O)NC2=O)cc1`, the IC50 on GATA4/NKX2-5 turned out to be 21 µM.

Take `CCOc1ccc(/C=N/n2c(S)nnc2C2CCCCC2)cc1`: at GATA4/NKX2-5, the IC50 came out at 7 µM. Same read-out and setting: as for `Cc1onc(-c2ccccc2)c1C(=O)Nc1ccc(N2CCOCC2)cc1`, the figure is over 50 µM. As to `CC(C)COC(=O)c1ccc(NC(=O)c2cccs2)cc1`, on GATA4/NKX2-5, the IC50 turned out to be 9 µM. Further, the inhibition entry in assay [2] is “Active”.

Consider `Cc1onc(-c2ccccc2)c1C(=O)Nc1ccc(-c2nnc3n2CCCCC3)cc1`, for which the IC50 on GATA4/NKX2-5 was determined as 20 µM. The same measure, in the same setting: then `Cc1cccc(/C=N/n2c(S)nnc2-c2ccccc2)c1`, with over 50 µM; and `Cc1onc(-c2ccccc2Cl)c1C(=O)Nc1ccc(C(C)(C)C)cc1`, with 22 µM. The same measure, in the same setting: then `Cc1onc(-c2ccccc2)c1C(=O)Nc1ccc2c(c1)OC1(CCCC1)O2`, with 23 µM. On the same count and under the same terms, as for `CC(C)CNC(=O)c1ccc(NC(=O)C2CCCO2)cc1` (configuration not stated), the figure is over 50 µM; as for `O=c1cc(-c2ccc(O)cc2)oc2cc(O)cc(O)c12` [APIGENIN], 24 µM; as for `Cc1nc(-c2ccc(NC(=O)c3c(-c4ccccc4)noc3C)cc2)cs1`, over 50 µM. As to `CN(C)c1ccc(/C=N/n2c(S)nnc2-c2ccncc2)cc1`, the IC50 at GATA4/NKX2-5 came to 7 µM.

As for `CCN(CC)c1ccc(/C=N/n2c(S)nnc2-c2ccc(OC)cc2)cc1`, at GATA4/NKX2-5, the IC50 came out at 19 µM.

As to `CCCOc1ccc(NC(=O)c2c(-c3ccccc3)noc2C)cc1`, the IC50 at GATA4/NKX2-5 was over 50 µM. On the same count and under the same terms, then `CCNc1ccc(NC(=O)c2c(-c3ccccc3)noc2CO)cc1`, with over 50 µM; and `CCN(CC)c1ccc(/C=N/n2c(S)nnc2-c2ccccc2)c(OC)c1`, with over 50 µM. Still for that read-out and setting: as for `CCOc1ccc(NC(=O)c2c(-c3ccccc3)noc2C)cc1`, the figure is 20 µM; as for `Cc1onc(-c2ccccc2)c1C(=O)Nc1ccc(S(=O)(=O)N2CCOCC2)cc1`, over 50 µM. On the same count and under the same terms, as for `Cc1onc(-c2ccccc2)c1C(=O)Nc1ccc2c(c1)CCC2`, the figure is 17 µM; as for `CCCCOc1ccc(/C=N/n2c(S)nnc2CC)cc1`, over 50 µM. With `COc1ccc(/C=N/n2c(SC)nnc2-c2ccccc2)cc1C`, the IC50 on GATA4/NKX2-5 came to 24 µM. `O=C(O)/C(=C/c1ccccc1)c1c(F)c(F)c(F)c(F)c1F`: the IC50 on GATA4/NKX2-5 is 50 µM.

On to `Cc1onc(-c2ccccc2)c1C(=O)Nc1ccc(Sc2nccn2C)cc1`, for which, at GATA4/NKX2-5, the IC50 is over 50 µM. Regarding `CCCOC(=O)c1ccc(NC(=O)c2c(-c3ccccc3)noc2C)cc1`, the IC50 at GATA4/NKX2-5 was over 50 µM.

`C=CCc1cccc(/C=N/n2c(S)nnc2-c2ccccc2)c1O`: the IC50 on GATA4/NKX2-5 is 20 µM. Same read-out and setting: as for `O=c1cc(-c2ccc(O)c(O)c2)oc2cc(O)cc(O)c12` [LUTEOLIN], the figure is 22 µM; as for `Cc1onc(-c2ccccc2)c1C(=O)Nc1cccc(S(=O)(=O)NC2=NC=CC2)c1`, 28 µM. On the same count and under the same terms, then `CCOc1ccc(/C=C2\SC(=O)N(CC)C2=O)cc1OCC`, with 26 µM; and `Sc1nnc(-c2ccccc2)n1/N=C/c1ccc(OC2CCCC2)cc1`, with 37 µM; and `Cc1onc(-c2ccccc2)c1C(=O)Nc1cccc(C(=O)NC2CC2)c1`, with 20 µM.

For the compound `CCOc1ccc(/C=N/n2c(SC)nnc2-c2ccccc2)cc1OCC`, at GATA4/NKX2-5, the IC50 was 30 µM. On the same count and under the same terms, as for `Sc1nnc(-c2ccccc2)n1/N=C/c1cccc(Oc2ccccc2)c1`, the figure is 13 µM; as for `CCC(C)c1ccc(NC(=O)c2c(-c3ccccc3)noc2C)cc1` (configuration not stated), 32 µM.

For `Cc1onc(-c2ccccc2)c1C(=O)Nc1ccc(C(C)(C)C)cc1`, the IC50 at GATA4/NKX2-5 came to 18 µM. Same read-out and setting: then `COc1cccc(/C=N/n2c(SC)nnc2-c2ccccc2)c1OC`, with over 50 µM; and `Fc1cccc(/C=N/n2c(S)nnc2-c2ccccc2)c1`, with over 50 µM.
